In ChEMBL document CHEMBL1132372, “The opioid mu agonist/delta antagonist DIPP-NH(2)[Psi] produces a potent analgesic effect, no physical dependence, and less tolerance than morphine in rats” (J Med Chem, 1999):
Square brackets hold non-standard residues; d marks the D form. Peptide text beside a SMILES is read from it. NMeDmt = CN[C@@H](Cc1c(C)cc(O)cc1C)C(=O)O; Dmt = Cc1cc(O)cc(C)c1C[C@H](N)C(=O)O; Tic = O=C(O)[C@@H]1Cc2ccccc2CN1

How the values were obtained:
[1] = species: Rattus norvegicus; assay: Analgesic Potency of compound in Comparison with Morphine evaluated by rat tail flick test; assay type: functional
[2] = species: Mus musculus; assay: Compound was evaluated for its antagonist potency against delta agonist […] by MVD assay(mouse vas deferens).; assay type: functional
[3] = species: Cavia porcellus; assay: Compound was evaluated for inhibition of electrically evoked contractions of the GPI (guinea pig ileum); assay type: functional
Method in brief: (§1)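 Inhibition of electrically evoked contractions of guinea pig ileum. Each preparation also run with a [Leu5]enkephalin standard dose-response curve, and test IC50 values normalised against it.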

[4] = target: Kappa-type opioid receptor (Cavia porcellus, UniProt P41144); assay: Binding affinity for Opioid receptor kappa 1 determined by displacement of [3H]U-69593 from guinea pig brain membranes; design: species or system Membrane
Kappa-type opioid receptor, sequence (P41144 whole entry): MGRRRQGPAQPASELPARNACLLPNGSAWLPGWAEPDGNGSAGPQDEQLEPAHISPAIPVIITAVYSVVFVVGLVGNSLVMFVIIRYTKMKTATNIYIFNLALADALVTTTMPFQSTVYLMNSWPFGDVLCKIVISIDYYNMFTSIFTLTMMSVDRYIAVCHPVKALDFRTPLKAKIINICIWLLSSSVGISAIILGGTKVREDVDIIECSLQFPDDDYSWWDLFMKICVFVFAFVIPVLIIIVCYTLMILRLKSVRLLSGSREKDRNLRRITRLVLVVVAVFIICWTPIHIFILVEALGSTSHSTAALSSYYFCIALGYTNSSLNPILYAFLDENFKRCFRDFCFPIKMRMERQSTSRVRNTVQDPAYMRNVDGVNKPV
Method in brief: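 Guinea pig brain membranes incubated 2 h at 0 °C with 0.80 nM [3H]U69,593. IC50 taken from log dose-displacement curves; Ki by Cheng-Prusoff using Kd 2.9 nM.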

[5] = species: Mus musculus; assay: Compound was evaluated for its antagonist potency against delta agonist deltorphin I, by MVD assay(mouse vas deferens).; assay type: functional
[6] = target: Delta-type opioid receptor (Rattus norvegicus, UniProt P33533); assay: Binding affinity for Opioid receptor delta 1 determined by displacing [3H]-DSLET from rat brain membrane binding sites
Delta-type opioid receptor, sequence (P33533 whole entry): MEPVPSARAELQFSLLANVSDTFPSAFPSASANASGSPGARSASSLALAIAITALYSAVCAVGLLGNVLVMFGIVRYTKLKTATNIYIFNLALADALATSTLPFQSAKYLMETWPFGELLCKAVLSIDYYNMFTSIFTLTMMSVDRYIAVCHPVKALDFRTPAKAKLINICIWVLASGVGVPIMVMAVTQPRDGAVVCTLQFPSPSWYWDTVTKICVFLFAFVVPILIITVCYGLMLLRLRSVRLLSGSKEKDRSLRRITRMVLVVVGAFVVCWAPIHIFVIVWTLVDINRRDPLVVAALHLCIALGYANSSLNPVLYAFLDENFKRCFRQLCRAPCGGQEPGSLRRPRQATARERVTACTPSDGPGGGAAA

[7] = species: Cavia porcellus; assay: Compound was evaluated for inhibition of electrically evoked contractions of the GPI (guinea pig ileum); PA=Partial agonist; assay type: functional; method in brief: as §1
[8] = target: Mu-type opioid receptor (Rattus norvegicus, UniProt P33535); assay: Binding affinity for Opioid receptor mu 1 determined by displacing [3H]DAMGO from rat brain membrane binding sites
Mu-type opioid receptor, sequence (P33535 whole entry): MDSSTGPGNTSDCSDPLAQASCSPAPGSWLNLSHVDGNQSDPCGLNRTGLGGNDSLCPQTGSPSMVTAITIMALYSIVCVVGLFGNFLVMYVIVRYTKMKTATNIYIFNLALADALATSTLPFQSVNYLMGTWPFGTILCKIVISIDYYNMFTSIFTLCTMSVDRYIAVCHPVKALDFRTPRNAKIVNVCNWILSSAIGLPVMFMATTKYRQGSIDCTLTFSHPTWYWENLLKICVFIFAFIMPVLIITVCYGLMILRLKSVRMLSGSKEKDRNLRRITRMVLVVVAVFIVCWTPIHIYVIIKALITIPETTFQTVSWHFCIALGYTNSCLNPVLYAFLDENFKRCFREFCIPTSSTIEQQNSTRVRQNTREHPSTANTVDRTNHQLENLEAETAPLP

[9] = species: Cavia porcellus; assay: Compound was evaluated for antagonist potency against mu receptor. agonist TAPP by GPI (guinea pig ileum) assay.; assay type: functional

Row | Compound | ED50 [1] [µg] | Ke [2] [nM] | IC50 [3] [nM] | Ki [4] [nM] | Ke [5] [nM] | Ki [6] [nM] | IC50 [7] | Ki [8] [nM] | Ke [9] [nM]
1 | CN1CC[C@]23c4c5ccc(O)c4O[C@H]2[C@@H](O)C=C[C@H]3[C@H]1C5 [MORPHINE] | 0.11 | – | – | – | – | – | – | – | –
2 | Cc1cc(O)cc(C)c1C[C@H](N)C(=O)N1Cc2ccccc2CC1CN[C@@H](Cc1ccccc1)C(=O)N[C@@H](Cc1ccccc1)C(N)=O (stereo partly drawn) | – | 0.537 | 7.71 | > 1000 | 0.486 | – | – | – | –
3 | CN[C@@H](Cc1c(C)cc(O)cc1C)C(=O)N1Cc2ccccc2C[C@H]1C(=O)N[C@@H](Cc1ccccc1)C(=O)N[C@@H](Cc1ccccc1)C(N)=O (H-[NMeDmt][Tic]FF-NH2) | – | 0.235 | – | > 1000 | 0.233 | 0.393 | Partial agonist | 4.08 | –
4 | Cc1cc(O)cc(C)c1C[C@H](N)C(=O)N1Cc2ccccc2C[C@H]1C(=O)N[C@@H](Cc1ccccc1)C(=O)N[C@@H](Cc1ccccc1)C(N)=O (H-[Dmt][Tic]FF-NH2) | – | – | – | > 1000 | – | – | – | – | –
5 | CN[C@@H](Cc1c(C)cc(O)cc1C)C(=O)N1Cc2ccccc2CC1CN[C@@H](Cc1ccccc1)C(=O)N[C@@H](Cc1ccccc1)C(N)=O (stereo partly drawn) | – | 22.1 | – | > 1000 | 54.4 | 61 | – | 76.2 | 64.5
